# Fibroblast inh – antiproliferative effect on LL 47 fibroblasts – human, LL 47 cells, CellTiter-Glo luminescence, primary screen; 1.1% of 85,000 active; LL 47 human lung fibroblast viability, ATP luminescence; active compounds read low; viability, % at 10 µM;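 active = viability at or below 50% in the single dose screen; inactive = viability above 50%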;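 note: compound exposure lasted 72 h before the ATP readout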
#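 Material: human lung fibroblast line LL 47, low passage; Evaluation: viability percentage against median untreated-cell control; Buffer or medium: 15% FBS in IMEM; Incubation: 72 h compound exposure at 37 °C after overnight plating; Dosing: 0.1% DMSO in all compound wells; Measured by: CellTiter-Glo luminescence.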
# PTEN del growth – growth suppression of PTEN-null HCT116, primary screen, cell-based, CellTiter-Glo. 1.2% of 140,000 active. HCT116 PTEN-null viability, 60 h; active compounds read low. viability, % at 10 µM. AID 827, 2007;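 active = viability at or below a set limit, 4 SD under the median of all tested compounds, cut at about 3.7% in these data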;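 note: PTEN knockout HCT116 line with beta catenin targeted HCT116 as companion control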
# HCT116 bCat-KO – primary screen for growth suppressors in beta-catenin knockout HCT116 cells (colon tumor, human) | HCT116 beta-catenin knockout viability, CellTiter-Glo, 60 h; active compounds read low | viability, % at 10 µM | 1.5% of 140,000 active | AID 818, 2007;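 active = viability at or under a set limit, the compound median less 4 SD, cut at about 6% in these data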
# H69AR growth 86K – proliferation blockers of H69AR lung cancer cells, primary screen, cell-based, human, 86K library. 6% of 85,000 active. viability, % at 10 µM. H69AR lung tumor viability, ATP luminescence, 72 h; active compounds read low;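 active = viability at or below 40%; inactive = viability above 40%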;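 note: multidrug resistant small cell line overexpressing MRP-1 efflux transporter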
# HUVEC prolif 384 – inhibitors of HUVEC proliferation, primary screen, cell-based, 384-well | 1.1% of 86,000 active | viability, % at 10 µM (by protocol) | CellTiter-Glo luminescence, 72 h; active compounds read low;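 active = viability at or below 30%; inactive = viability above 30%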
# Hits are given with their value; . = inactive; / = no result shown. The full list was thinned out, with hits kept by preference.
SMILES,Fibroblast inh,PTEN del growth,HCT116 bCat-KO,H69AR growth 86K,HUVEC prolif 384
CCN(CC)S(=O)(=O)c1ccc2nnn(OCC(=O)Nc3cccc(C#N)c3)c2c1,.,.,.,5.3,.
COc1ccc(OC)c(NC(=O)c2sc3nc(Cc4ccccc4)cc(C(F)(F)F)c3c2N)c1,/,.,.,/,/
CCOc1ccc(N2CC(C(=O)NCc3ccc(F)cc3)CC2=O)cc1 (centres undefined),/,.,.,/,/
CCOC(=O)c1sc(NCC2CCCO2)nc1C (centres undefined),.,.,.,.,.
O=[N+]([O-])c1cccc(/C=C/c2nc3ccc([N+](=O)[O-])cc3[nH]2)c1,/,3.7,.,/,/
COc1ccc2nc3oc(C(=O)N4CCN(c5cccc(Cl)c5)CC4)cc3cc2c1,.,.,.,.,.
O=C(Nc1ccccc1NC(=O)c1c(F)c(F)c(F)c(F)c1F)c1c(F)c(F)c(F)c(F)c1F,.,2.6,2.4,.,.
CC(=O)N1CCN(c2ccccc2NC(=O)COc2ccc(Cl)cc2Cl)CC1,.,.,.,.,.
O=C(CC(O)(c1ccccc1)C(F)(F)C(F)F)c1cccs1 (centres undefined),.,.,.,.,.
C=CCCCCCCCCc1nc(=S)[nH][nH]1,.,.,.,20.9,.
CS(=O)(=O)Nc1ccc(C(=O)NC2CC3CCC2C3)cc1 (centres undefined),.,.,.,.,.
Cc1cc(C)n(-c2nc(NCC(C)O)c3c4c(sc3n2)COC(C)(C)C4)n1 (centres undefined),.,.,.,.,.
Cc1cc(N2CCN(S(=O)(=O)c3ccccc3)CC2)c2ccccc2n1,.,.,.,.,.
CC1(C)Cc2cccc(OCC(=O)Nc3cc(C(F)(F)F)ccc3N3CCOCC3)c2O1,.,.,.,.,.
Cc1ccc(S(=O)(=O)CCC(=O)c2ccc(O)cc2O)cc1,.,.,.,1.0,.
Cc1ccc(-c2nc3cccnc3o2)cc1NC(=O)COc1ccc(C(C)(C)C)cc1,.,.,.,.,18
COc1ccc(C(=O)Cn2c(C(=O)/C=C/c3ccccc3)nc3ccccc32)cc1,/,3.7,2.4,/,/
O=C(NCC(c1cccs1)N1CCOCC1)c1ccc(Br)o1 (centres undefined),.,.,.,22.6,.
O=C(c1nnc(Cc2ccc(Cl)cc2)o1)N1CCc2ccccc2C1,.,0.6,1.1,.,.
COc1ccc(Cn2c(SCc3cc(C)ccc3C)nc3cc(OC)c(OC)cc3c2=N)cc1,/,1.4,1.9,/,/
O=C(c1ccc(F)cc1)C(CN1CCOCC1)c1ccccc1 (centres undefined),25.3,1.6,1.6,.,.
CC(=O)C1C(c2ccc(F)cc2)NC(=O)NC1(O)C(F)(F)F (centres undefined),.,.,.,.,.
CCOC(=O)c1ccc(NC(=O)CSc2nnc(Cn3c(=O)sc4ccccc43)n2C)cc1,.,.,.,16,.
CC1=C(C)/C(=N\OS(=O)(=O)c2ccc(C)cc2)C=CC1=O,/,1.7,1.8,/,/
COc1ccc(/C=C/c2nc3ccccc3n2Cc2ccccc2OC)cc1,/,2.8,1.9,/,/
SMILES,Fibroblast inh,PTEN del growth,HCT116 bCat-KO,H69AR growth 86K,HUVEC prolif 384
O=C(CCc1ccccc1)OCCN1CCOCC1,.,.,.,.,.
Cc1cnc(C(=O)Nc2nnc(C)s2)cn1,.,.,.,.,.
Cc1ccc(NC(=O)CSc2nnc(-c3ccco3)c(-c3ccco3)n2)cc1,.,.,.,26.0,.
CN(C(=O)c1cccc(Nc2ccc(-c3ccc4c(c3)OCCO4)nn2)c1)C1CCCCC1,.,.,.,17,.
Cc1cccc(C(=O)NC(NCc2ccco2)C(Cl)(Cl)Cl)c1 (centres undefined),/,.,.,/,/
CC1=C/C(=N\OS(=O)(=O)c2ccccc2)C(C)=CC1=O,/,1.7,1.8,/,/
COc1ccc(C(=O)OCC(=O)c2cc(OC)ccc2OC)c(OC)c1,.,0.8,0.6,.,.
Cc1cc(NCCC(C)C)n2nc(C)c(-c3ccccc3)c2n1,.,.,.,12.9,.
CN=C1CC(SC)=C1c1ccc(C)cc1,33.3,.,.,38.5,.
Cc1cc2c(cc(C(=O)NCCCN3CCOCC3)n2Cc2ccc(Cl)cc2)o1,.,.,.,.,.
CCc1cc2c(=O)c(-c3ccc4c(c3)OCCO4)coc2cc1OC(=O)c1ccco1,.,.,.,15,.
c1ccc(-c2nnc(-c3ccccn3)nc2NC2CCCCC2)cc1,18.8,.,4.0,36.7,18.5
COc1ccc2c3c(cccc13)C(=O)N(O)C2=O,/,.,.,/,/
CCC(CC)NC(=O)COC(=O)c1cc(Br)ccc1Cl,/,.,.,/,/
CCOc1ccccc1NC(=O)CC1NCCNC1=O (centres undefined),.,.,.,.,.
COc1ccc(Nc2cc(C(=O)NCc3ccco3)c3ccccc3n2)c(OC)c1,/,.,.,/,/
Cc1cnc(NC(=O)CSc2nnc(Cc3ccccc3)n2C)s1,.,.,.,.,.
CCC1=NNc2cccc3c(OC)ccc1c23,3.8,.,.,.,21
O=S(=O)(Cc1ccccc1)c1cnc2ccccc2n1,.,.,.,7.1,.
Nc1nc(SCC(=O)N2CCCc3ccccc32)[nH]c(=O)c1-c1ccccc1,.,.,.,.,.
CCCC/C(O)=C1\C(=O)CC(C)(C)CC1=Nc1ccccc1OC,.,.,.,33,.
Cc1ccc(S(=O)(=O)Oc2ccc3c(c2)O/C(=C\c2cccnc2)C3=O)cc1,.,.,.,25,.
O=C(c1cc2c(s1)CCCC2)N1CCN(Cc2ccc3c(c2)OCO3)CC1,.,.,.,.,.
CCOC(=O)c1c(C)nc2c(c1-c1cc(OC)ccc1OC)C(=O)c1ccccc1-2,/,.,.,/,/
CCOc1ccc(-c2nnn(CC(=O)NCc3ccco3)n2)cc1OCC,.,.,.,.,.
SMILES,Fibroblast inh,PTEN del growth,HCT116 bCat-KO,H69AR growth 86K,HUVEC prolif 384
C=C(C)C(=O)OC1(C(F)(F)F)Oc2cc(C)ccc2NC1=O (centres undefined),17,.,.,1.5,15
Clc1ccc(C(c2nnnn2C2CCCCC2)N(Cc2cccnc2)Cc2ccco2)cc1 (centres undefined),.,.,.,36,.
Cc1ccc(C(=O)N(Cc2ccc3c(c2)OCO3)Cc2nc3ccccc3c(=O)[nH]2)cc1,.,.,.,.,.
CC1CCN(CCC(=O)Nc2ccc3c(c2)CCC3)CC1,.,.,.,.,.
C=C(C)COc1ccc(-c2n[nH]c(C)c2-c2ccc(Br)cc2)c(O)c1,32,.,.,6.6,3.8
Cc1ccc(S(=O)(=O)N2CCC(=O)N(CCOC(=O)Nc3cc(C)cc(C)c3)CC2)cc1,/,.,.,/,/
O=C(Nc1cccc(Cl)c1)Nc1nnc(-c2ccncc2)s1,/,3.2,3.8,/,/
CC(=O)c1c(C)[nH]c(C(=O)CSc2nnc(-c3ccccc3)n2Cc2ccc3c(c2)OCO3)c1C,.,.,.,20,13
